The text below walks through data of paper PMC9214849 (Chemical Science, 2022).

The test system of series [1] is Candida albicans, Escherichia coli, Enterococcus faecalis, and Staphylococcus epidermidis. Conditions: ref 41,42 (Aβ); 43 (hIAPP); 44,45 (GNNQQNY); 46 (KLVFFGAIL); cited from earlier work.
Series [2] relates to RIN-m5F cells. In words: LDH cytotoxicity, RIN-m5F. The class given is cell-based, rat. Conditions: pure amyloid 20 μM, 24 h; % of positive control.
Another series relates to Escherichia coli. Conditions: cited from earlier work.
The subject of series [3] is RIN-m5F cells. In words: MTT cell viability, RIN-m5F. The class given is cell-based, rat. Conditions: pure amyloid 20 μM, 24 h.
Series [4] concerns the target human islet amyloid polypeptide1-37 (hIAPP) (Homo sapiens, UniProt P10997). In words: CD secondary structure, hIAPP. Conditions: pure 20 μM, 10 mM sodium phosphate pH 7.4, 37 °C, 24–72 h, BeStSel. The class given is biochemical. The gist of the method:
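Samples held 20 μM hIAPP with 0, 5 or 20 μM defensin. Circular dichroism spectra were recorded on the aggregates. Secondary-structure fractions, including β-structure content, were fitted from the spectra with BestSel.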

The test system of another series is Staphylococcus aureus. Conditions: cited from earlier work.
Series [5] has as its system SH-SY5Y cells. In words: LDH cytotoxicity, SH-SY5Y. The class given is cell-based, human. Conditions: pure amyloid 20 μM, 24 h; % of positive control.
The subject of series [6] is SH-SY5Y cells. In words: MTT cell viability, SH-SY5Y. Type of series: cell-based, human. Conditions: pure amyloid 20 μM, 24 h.
The target in series [7] is T1, human calcitonin1-32 (hCT) (Homo sapiens, UniProt P01258).
T1 sequence (P01258 85-116): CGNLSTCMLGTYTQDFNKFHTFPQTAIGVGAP
In words: CD secondary structure, hCT. The class given is biochemical. Conditions: pure 20 μM, 10 mM sodium phosphate pH 7.4, 37 °C, 24–72 h, BeStSel. The method in brief: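 Aβ, hIAPP or hCT at 20 μM, alone or co-incubated with test defensin at 37 °C. Circular dichroism spectra were deconvoluted with BestSel into secondary-structure fractions, including β-structure content.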

For series [8], the target named is T1, human calcitonin1-32 (hCT). In words: AFM morphology of aggregates, hCT. Type of series: biochemical. Conditions: pure hCT 20 μM, 24 h. The gist of the method: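 AFM imaging of samples taken at different time points of the ThT kinetics runs. hCT at 20 μM was incubated alone or with 5–20 μM test defensin at 37 °C. Fibril heights and lengths were measured from the images.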

Chain of human islet amyloid polypeptide1-37 (hIAPP) (P10997 34-70): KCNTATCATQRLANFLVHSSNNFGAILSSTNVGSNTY

Consider KLVFFGAIL, for which the “antibacterial and antifungal activities” value in [1] is “antibacterial and antifungal activities”.
For orientation: cell viability means a per cent measure of how many cells are alive, often set against a control. High values mean better survival, low ones a greater loss of cells. Molecule `CC[C@H](C)[C@H](NC(=O)[C@H](C)NC(=O)CNC(=O)[C@H](Cc1ccccc1)NC(=O)[C@H](CC(N)=O)NC(=O)[C@H](CC(N)=O)NC(=O)[C@H](CO)NC(=O)[C@H](CO)NC(=O)[C@H](Cc1c[nH]cn1)NC(=O)[C@@H](NC(=O)[C@H](CC(C)C)NC(=O)[C@H](Cc1ccccc1)NC(=O)[C@H](CC(N)=O)NC(=O)[C@H](C)NC(=O)[C@H](CC(C)C)NC(=O)[C@H](CCCNC(=N)N)NC(=O)[C@H](CCC(N)=O)NC(=O)[C@@H](NC(=O)[C@H](C)NC(=O)[C@@H]1CSSC[C@H](NC(=O)[C@@H](N)CCCCN)C(=O)N[C@@H](CC(N)=O)C(=O)N[C@@H]([C@@H](C)O)C(=O)N[C@@H](C)C(=O)N[C@@H]([C@@H](C)O)C(=O)N1)[C@@H](C)O)C(C)C)C(=O)N[C@@H](CC(C)C)C(=O)N[C@@H](CO)C(=O)N[C@@H](CO)C(=O)N[C@H](C(=O)N[C@@H](CC(N)=O)C(=O)N[C@H](C(=O)NCC(=O)N[C@@H](CO)C(=O)N[C@@H](CC(N)=O)C(=O)N[C@H](C(=O)N[C@@H](Cc1ccc(O)cc1)C(N)=O)[C@@H](C)O)C(C)C)[C@@H](C)O` [hIAPP] showed a cell toxicity in the series on RIN-m5F cells [2] of 25%. In addition, the bacteria growth entry in the series with Escherichia coli is “hinder Staphylococcus aureus and Escherichia coli bacteria growth”; in the series on Staphylococcus aureus, “hinder Staphylococcus aureus and Escherichia coli bacteria growth”. For the same molecule, in the series on RIN-m5F cells [3], the cell viability was found to be 55%. Moreover, the β-structure content in [4] is 48.5%. Moreover, the “antibacterial and antifungal activities” value in series [1] is “antibacterial and antifungal activities”.
For `CC[C@H](C)[C@H](NC(=O)[C@H](C)NC(=O)[C@@H](NC(=O)[C@H](CCC(N)=O)NC(=O)[C@@H]1CCCN1C(=O)[C@H](Cc1ccccc1)NC(=O)[C@@H](NC(=O)[C@H](Cc1c[nH]cn1)NC(=O)[C@H](Cc1ccccc1)NC(=O)[C@H](CCCCN)NC(=O)[C@H](CC(N)=O)NC(=O)[C@H](Cc1ccccc1)NC(=O)[C@H](CC(=O)O)NC(=O)[C@H](CCC(N)=O)NC(=O)[C@@H](NC(=O)[C@H](Cc1ccc(O)cc1)NC(=O)[C@@H](NC(=O)CNC(=O)[C@H](CC(C)C)NC(=O)[C@H](CCSC)NC(=O)[C@@H]1CSSC[C@H](N)C(=O)NCC(=O)N[C@@H](CC(N)=O)C(=O)N[C@@H](CC(C)C)C(=O)N[C@@H](CO)C(=O)N[C@@H]([C@@H](C)O)C(=O)N1)[C@@H](C)O)[C@@H](C)O)[C@@H](C)O)[C@@H](C)O)C(=O)NCC(=O)N[C@H](C(=O)NCC(=O)N[C@@H](C)C(=O)N1CCC[C@H]1C(N)=O)C(C)C` [hCT], the cell toxicity in the series on SH-SY5Y cells [5] is listed as 35%. In addition, the cell viability with SH-SY5Y cells [6] was 67%. For the same molecule, the β-structure content in series [7] is on record as 56.4%. In series [8], the “average height of fibrils” value worked out at 16 nm. In series [8] (N up to 40), the “average length of fibrils” value stood at 477 nm.
Regarding GNNQQNY, in series [1], the “antibacterial and antifungal activities” value is “antibacterial and antifungal activities”.
